Series [1] in a line: Plasma concentration in CE-2 chow diet-fed golden Syrian hamster assessed as 4-(4-(1,1,1,3,3,3-Hexafluoro-2-hydroxypropan-2-yl)-2,6-di-n-propylphenoxy)-butanoic acid level at 100 mg/kg, po after 4 hrs by HPLC-LC-MS/MS method. The series is classed as ADME, organism-based, Mesocricetus auratus. The note with it: in vivo. The method in brief: (§1)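 Hamsters on chow diet received a single oral dose of 100 mg/kg. Heparin plasma was drawn from a forearm vein at 0.5, 1, 2, 3, 4, 6, 8, 10 and 24 h after dosing. Concentrations of parent drug and its carboxylic acid metabolite were measured in plasma.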

Series [2] concerns Hamster. As to the kind of experiment: Increase in ABCG5 gene expression in Bio F1B hamster intestine at 30 mg/kg, po. The format is functional, Cricetinae. An outline of the steps: (§2)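 Bio F1B hamsters were fed a high-fat, high-cholesterol diet and dosed orally. Gene expression was measured in intestine (ABCA1, ABCG5, ABCG8) and in peripheral blood (ABCA1).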
Series [3] concerns Hamster. As to the kind of experiment: Hypolipidemic effect in Bio F1B hamster fed with high fat and cholesterol diet assessed as total cholesterol level at 10 mg/kg, po relative to control. The format is functional, Cricetinae.
Series [4] deals with Hamster. As to the kind of experiment: Hypolipidemic effect in Bio F1B hamster fed with high fat and cholesterol diet assessed as HDL-cholesterol level at 10 mg/kg, po relative to control. The series is classed as functional, Cricetinae.
Series [5] has as its system Hamster. As to the kind of experiment: Hypolipidemic effect in Bio F1B hamster fed with high fat and cholesterol diet assessed as LDL-cholesterol level at 30 mg/kg, po relative to control. The series is classed as functional, Cricetinae.
Series [6] in a line: Plasma concentration in CE-2 chow diet-fed golden Syrian hamster at 100 mg/kg, po after 3 hrs by HPLC-LC-MS/MS method. The format is ADME, organism-based, Mesocricetus auratus. An outline of the steps: as §1
A short description of series [7]: Plasma concentration in CE-2 chow diet-fed golden Syrian hamster assessed as 4-(4-(1,1,1,3,3,3-Hexafluoro-2-hydroxypropan-2-yl)-2,6-di-n-propylphenoxy)-butanoic acid level at 100 mg/kg, po after 0.5 hrs by HPLC-LC-MS/MS method. The format is ADME, organism-based, Mesocricetus auratus. The note with it: in vivo. An outline of the steps:
as §1

For series [8], the system named is Hamster. As to the kind of experiment: Increase in ABCG8 gene expression in Bio F1B hamster intestine at 100 mg/kg, po. The series is classed as functional, Cricetinae. An outline of the steps: as §2
Series [9] can be described thus: Plasma concentration in CE-2 chow diet-fed golden Syrian hamster assessed as 4-(4-(1,1,1,3,3,3-Hexafluoro-2-hydroxypropan-2-yl)-2,6-di-n-propylphenoxy)-butanoic acid level at 100 mg/kg, po after 6 hrs by HPLC-LC-MS/MS method. The format is ADME, organism-based, Mesocricetus auratus. The note with it: in vivo. An outline of the steps:
as §1

In series [10] the test system is Hamster. As to the kind of experiment: Effect in lipid profiles in Bio F1B hamster fed with high fat and cholesterol diet assessed as triglyceride level at 30 mg/kg, po relative to control. The series is classed as organism-based. The note with it: cricetinae, in vivo.
Series [11] deals with Hamster. The series is described as follows: Hypolipidemic effect in Bio F1B hamster fed with high fat and cholesterol diet assessed as HDL-cholesterol level at 30 mg/kg, po relative to control. The format is functional, Cricetinae.
Series [12] is described as follows: Plasma concentration in CE-2 chow diet-fed golden Syrian hamster at 100 mg/kg, po after 2 hrs by HPLC-LC-MS/MS method. The format is ADME, organism-based, Mesocricetus auratus. An outline of the steps:
as §1

As for `CCCc1cc(C(O)(C(F)(F)F)C(F)(F)F)cc(CCC)c1OCCCCN1C(=O)NC(C)(c2ccc(OC(C)C)cc2)C1=O` (configuration not stated), the Cp in [1] was 529 ng/mL; in series [7] it was 52 ng/mL; in [9], 641 ng/mL. Besides, the “fold change (FC)” value in the series with Hamster [2] stood at 1.5; in the series on Hamster [8], 1.3. Further, the Activity in the series on Hamster [3] stood at 87%; in the series with Hamster [4], 98%; in the series with Hamster [5] it was 91%; with Hamster [10], 145%; in the series with Hamster [11] it was 92%. Moreover, the concentration at 3 h in [6] came out at 290 nM. This molecule also registered a concentration at 2 h in series [12] of 320 nM.

The record behind these values is ChEMBL document CHEMBL3588803, “Design, synthesis and pharmacology of 1,1-bistrifluoromethylcarbinol derivatives as liver X receptor β-selective agonists” (Bioorg Med Chem Lett, 2015).
